Screens: PubChem BioAssay, several laboratories
Shown are actives, neighbours in structure and some others; about 4.1% of the full set was active somewhere.
SMARCA2 act – SMARCA2 function activation, primary screen. MG213 cells, MMTV-luciferase reporter, dexamethasone, overnight. activation, % at 9.1 µM. 1% of 370,000 active; in the data active = activation above about 7.8%;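 note: 0% = vehicle wells and 100% = reference activator wells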
MC4R barr agon – agonists of human melanocortin 4 receptor (MC4R) beta-arrestin. U2OS MC4R beta-arrestin complementation, luminescence; percent of melanotan II response, DMSO zero. activation, % at 8.9 µM. 0.98% of 360,000 active. P32245;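 active = activation above a per-plate cutoff, the mean activation of sample wells on that plate plus 3 SD, cut at about 8% in these data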
Target sequence (P32245 whole entry, looked up): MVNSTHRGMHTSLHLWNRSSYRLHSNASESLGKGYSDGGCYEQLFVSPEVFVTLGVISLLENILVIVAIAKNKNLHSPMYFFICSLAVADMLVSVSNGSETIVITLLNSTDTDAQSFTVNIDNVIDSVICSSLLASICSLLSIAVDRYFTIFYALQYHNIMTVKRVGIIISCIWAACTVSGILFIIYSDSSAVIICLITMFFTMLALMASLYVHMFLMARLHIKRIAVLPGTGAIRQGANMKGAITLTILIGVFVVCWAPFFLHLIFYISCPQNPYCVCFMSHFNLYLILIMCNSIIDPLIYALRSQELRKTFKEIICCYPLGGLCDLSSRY
MC4R antagonist – blocks human MC4R cAMP signaling | inhibition, % at 6.5 µM | MC4R-expressing cells, MTII-stimulated cAMP, LANCE TR-FRET | 0.48% of 360,000 active | P32245;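 active = inhibition above its plate's cutoff, the mean of tested wells on that plate plus 3 SD, cut at about 29% in these data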;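 note: 0% = Melanotan II alone and 100% = Melanotan II plus saturating MCL0020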
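system = U2OS cells with stable human MC4R expression | also added = Melanotan II challenge after compound preincubation | dosing = one concentration, 6.5 µM nominal | incubation = compound 30 min, challenge 1 h, detection 1 h | measured by = TR-FRET with Eu-cAMP and labeled anti-cAMP, 671 nm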
ATG4B inh – inhibitors of human ATG4B cysteine protease. Q9Y4P1. ATG4B cleavage of LC3-PLA2, NBD-HPC fluorescence, 1 h. inhibition, % at 8.33 µM. 0.51% of 340,000 active. AID 504462; in the data active = inhibition above about 40%
MPTP inh – blocks calcium-induced mitochondrial swelling; isolated mouse mitochondria, Ca2+ swelling absorbance, 30 min; inhibition, % at 10 µM; 1.4% of 360,000 active;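 active = inhibition of 50% or more, scaled per plate between neutral and stimulator controls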;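 note: 0% = DMSO wells given calcium and 100% = 1 mM EGTA wells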
ATG4B conf – ATG4B (human) inhibition, single-dose confirmed; shares compounds with ATG4B inh; AID 504757; 92% of 320 active; inhibition, % at 8.33 µM; ATG4B protease fluorescent substrate cleavage assay; in the data active = inhibition above about 39%
PLA2 counter – PLA2 (human) inhibition in ATG4B counter-screen | shares compounds with ATG4B inh | purified PLA2, NBD-C6-HPC fluorescence, 45 min | inhibition, % at 8.33 µM | 66% of 1,600 active | AID 588402; in the data active = inhibition above about 50%
The depositor's hits bear a star; x = no result given.

SMILES	SMARCA2 act	MC4R barr agon	MC4R antagonist	ATG4B inh	MPTP inh	PLA2 counter	others
O=C(O)c1cc(-c2ccc(-c3c(-c4ccc5c(c4)OCO5)noc3-c3ccsc3)cc2)nc2ccccc12	3	-2	-6	62*	-1	34	ATG4B conf=18
Cc1ccc(OCCC(=O)OCC(=O)Nc2ccc(Cl)cn2)cc1	0	0	14	-1	-4	x
O=S1(=O)c2c(NCc3ccco3)cccc2Oc2ccccc2CN1Cc1cn(Cc2ccccc2C(F)(F)F)nn1	-2	x	x	x	x	x
Cc1nc(CSc2ccc(Cl)cc2)cc(NCc2ccccc2)n1	1	0	0	73*	0	79*
C=CCn1c(SCC(=O)Nc2ccc3c(c2)CCC3)nnc1-c1cccs1	-4	-3	6	67*	1	52*
Brc1ccc2c(c1)C(c1ccc(N3CCOCC3)cc1)=NNC(c1cccs1)=N2	-5	-3	4	66*	3	65*
COC(=O)CCC(=O)N1C2=NC3=C(C(=O)N(Cc4ccc5c(c4)OCO5)C3=O)C3N(C)c4ccccc4[C@]23C[C@H]1CO (stereo not given in full)	-1	x	x	x	x	x
CCOC(=O)Nc1cc(=O)c([N+](=O)[O-])c(N)[nH]1	-3	x	x	x	x	x
COc1cc2c(cc1NC(=O)COC(=O)[C@@H](NS(=O)(=O)c1cccc(Cl)c1)C(C)C)oc1ccccc12	-1	0	10	47*	0	63*
Cc1cc(N/N=C/c2cccc(Cl)c2)nc(NCc2ccccc2)n1	0	-2	16	76*	20	84*
Cc1cccc(C)c1N1CCN(S(=O)(=O)c2ccc(F)cc2)CC1	-1	-1	2	51*	2	62*
O=C(NCc1nnc2c3ccccc3c(-c3ccccc3)nn12)c1ccc(Cl)cc1	3	-1	23	42*	13	58*
Cc1sc2ncnc(NCC3(N4CCOCC4)CCCCC3)c2c1C	-1	-2	5	0	-2	x
CC1Cc2ccccc2N1C(=O)COC(=O)c1c2c(nc3ccccc13)CCCCC2 (stereo not given)	-3	4	24	44*	-1	49
Clc1ccc2nc(-c3ccccc3)c(Cc3ccsc3)n2c1	x	x	x	x	-1	x
Cc1cc(N/N=C/c2ccccc2)nc(NCc2ccccc2)n1	-2	-1	8	69*	12	76*
C(=N\Nc1nc(-c2ccccc2)cs1)/c1ccco1	6	0	2	10	2	x
O=C(Nc1cc(Cl)cc(Cl)c1)C(NCCO)c1ccccc1 (stereo not given)	-4	-1	-3	-7	-1	x
Fc1ccc2c(c1)C(c1ccc(N3CCOCC3)cc1)=NNC(c1cccs1)=N2	x	-2	5	65*	5	70*
O=C1NN(c2ccccc2)C(=O)/C1=C/c1ccc(Sc2cccc3ccccc23)o1	-4	0	5	44*	16	32	ATG4B conf=51*
CCc1ccc(N2C(=O)CN(Cc3cccs3)C2=S)cc1	0	-2	8	65*	1	81*
Cc1cc(N/N=C/c2cccc(F)c2)nc(NCc2ccccc2)n1	3	0	14	73*	21	80*
Cc1ccc(OCc2nnc(SCC(=O)NC3CCCCC3)n2C)cc1	0	-1	-3	-4	-2	x
COc1cc(/C=C2\SC(=Nc3ccccc3)N(CCc3c[nH]c4ccccc34)C2=O)ccc1OC(C)C(=O)O (stereo not given)	0	3	13	46*	4	19	ATG4B conf=51*
Cc1ccc([N+](=O)[O-])cc1NC(=O)c1ccccc1	-1	-2	19	13	-1	x
COc1cccc(-c2cc3c(=O)n(-c4ccccc4)c(=S)[nH]c3s2)c1	0	-3	24	-3	0	x
CCc1cccc(CC)c1NC(=O)COC(=O)c1ccccc1-c1nc2ccccc2s1	-1	1	20	66*	1	74*
O=C(N=Nc1c(O)[nH]c2ccc(F)cc12)c1ccc(NS(=O)(=O)c2cccs2)cc1	0	2	13	1	-1	x
Cc1ccc(-n2c(O)c(C=Nc3ccccc3-c3n[nH]c(=S)[nH]c3=O)c3ccccc3c2=O)c(C)c1	1	2	19	43*	1	48	ATG4B conf=65*
